# Legend:
# Brain [1] = assay: Biodistribution in CD1 mouse brain measured at 60 mins by autoradiographic analysis; assay type: ADME, organism-based; settings: in vivo, 1 h
# [2] = Cyclohexane-PBS distribution coefficient, log D of the compound at pH 7.2 after 30 mins by shake-flask method; assay type: physicochemical; settings: pH 7.2, 0.5 h
# [3] = Stability of the compound in PBS buffer assessed as compound remaining at pH 7.2 measured up to 2 hrs by radio-TLC analysis; assay type: physicochemical; settings: read-out: Stability
# How it was run: (§1)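 Tracer formulated in isotonic saline, then diluted 1:20 into 50 mM Tris–HCl (pH 6.7) or PBS (pH 7.2). Stirred at 40 °C for up to 2 h, sampled at 5, 10, 30, 60, 90 and 120 min, and analysed by radio-TLC for intact tracer.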
# [4] = Stability of the compound in Tris-HCl buffer assessed as compound remaining at pH 6.7 measured up to 2 hrs by radio-TLC analysis; assay type: physicochemical; settings: read-out: Stability; how it was run: as §1
# [5] = Ratio of drug level in brain to plasma in CD1 mouse at 200 to 300 kBq, iv measured at 60 mins; assay type: ADME, organism-based; settings: read-out: BPR
# How it was run: (§2)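 Female CD-1 mice injected intravenously with 200–300 kBq tracer. Animals killed at 5, 15, 30 and 60 min (n = 3; n = 7 at 60 min). Brain and plasma activity gamma-counted as % ID/g wet weight, and the brain-to-plasma ratio taken from these values.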
# [6] = Stability of the compound in PBS buffer assessed as compound remaining at pH 7.2 measured at 5 mins by radio-TLC analysis; assay type: physicochemical; settings: read-out: Stability; how it was run: as §1
# [7] = Ratio of drug level in brain to plasma in CD1 mouse at 200 to 300 kBq, iv measured at 30 mins; assay type: ADME, organism-based; settings: read-out: BPR; how it was run: as §2
# [8] = Ratio of drug level in brain to plasma in CD1 mouse at 200 to 300 kBq, iv measured at 5 mins; assay type: ADME, organism-based; settings: read-out: BPR; how it was run: as §2
# [9] = n-Octanol-PBS distribution coefficient, log D of the compound at pH 7.2 after 30 mins by shake-flask method; assay type: physicochemical
# [10] = Stability of the compound in Tris-HCl buffer assessed as compound remaining at pH 6.7 measured at 5 mins by radio-TLC analysis; assay type: physicochemical; settings: read-out: Stability; how it was run: as §1
# [11] = Ratio of drug level in brain to plasma in CD1 mouse at 200 to 300 kBq, iv measured at 15 mins; assay type: ADME, organism-based; settings: read-out: BPR; how it was run: as §2
# Urinary bladder = assay: Biodistribution in CD1 mouse bladder at 200 to 300 kBq, iv measured at 60 mins by gamma counting analysis in presence of NS6740; assay type: ADME, organism-based; settings: in vivo, 1 h
# How it was run: (§3)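 Blocking study in female CD-1 mice, n = 7 per blocker, with a matching control group. SSR180711 or NS6740 given at 10 mg kg⁻¹ ip in 0.9% saline 10 min before iv radiotracer (200–300 kBq). Organs taken at 60 min p.i., weighed and gamma-counted; uptake as % ID per g wet weight. Compared with control by two-tailed independent Student's t test.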
# [12] = Biodistribution in CD1 mouse urine at 200 to 300 kBq, iv measured at 60 mins by gamma counting analysis in presence of NS6740; assay type: ADME, organism-based; settings: in vivo, 1 h
# How it was run: (§4)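 Female CD-1 mice given 200–300 kBq tracer intravenously. Animals anaesthetised for blood and urine sampling, then killed by cervical dislocation at 5, 15, 30 or 60 min (n = 3 per time; n = 7 at 60 min). Organs removed and weighed, activity gamma-counted, expressed as % injected dose per g wet weight. Blocking arm: 10 mg/kg i.p. in 0.9% saline, 10 min before tracer; two-tailed unpaired t test versus control.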
# Pancreas = assay: Biodistribution in CD1 mouse pancreas at 200 to 300 kBq, iv measured at 60 mins by gamma counting analysis in presence of NS6740; assay type: ADME, organism-based; settings: in vivo, 1 h
# How it was run: (§5)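 Blocking design in female CD-1 mice, n = 7 per group. The blocker was given at 10 mg kg^-1 i.p. in 0.9% saline 10 min before i.v. 200–300 kBq [18F]radiotracer. Mice were killed at 60 min p.i. and organs weighed and gamma-counted as % ID per g wet weight. Blocked groups were compared with controls by two-tailed independent Student's t test.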
# Blood = assay: Biodistribution in CD1 mouse blood at 200 to 300 kBq, iv measured at 60 mins by gamma counting analysis in presence of NS6740; assay type: ADME, organism-based; settings: in vivo, 1 h; how it was run: as §3
# Mus musculus [13] = assay: Biodistribution in CD1 mouse adrenal at 200 to 300 kBq, iv measured at 60 mins by gamma counting analysis in presence of NS6740; assay type: ADME, organism-based, Adrenal gland; settings: in vivo, 1 h; how it was run: as §3
# Liver = assay: Biodistribution in CD1 mouse liver at 200 to 300 kBq, iv measured at 60 mins by gamma counting analysis in presence of NS6740; assay type: ADME, organism-based; settings: in vivo, 1 h; how it was run: as §5
# Stomach = assay: Biodistribution in CD1 mouse stomach at 200 to 300 kBq, iv measured at 60 mins by gamma counting analysis in presence of NS6740; assay type: ADME, organism-based; settings: in vivo, 1 h; how it was run: as §5
# Femur = assay: Biodistribution in CD1 mouse femur at 200 to 300 kBq, iv measured at 60 mins by gamma counting analysis in presence of NS6740; assay type: ADME, organism-based; settings: in vivo, 1 h; how it was run: as §3
# Mus musculus [14] = assay: Biodistribution in CD1 mouse small intestine at 200 to 300 kBq, iv measured at 60 mins by gamma counting analysis in presence of NS6740; assay type: ADME, organism-based; settings: in vivo, 1 h; how it was run: as §5
# Heart = assay: Biodistribution in CD1 mouse heart at 200 to 300 kBq, iv measured at 60 mins by gamma counting analysis in presence of NS6740; assay type: ADME, organism-based; settings: in vivo, 1 h; how it was run: as §3
# Lung = assay: Biodistribution in CD1 mouse lung at 200 to 300 kBq, iv measured at 60 mins by gamma counting analysis in presence of NS6740; assay type: ADME, organism-based; settings: in vivo, 1 h; how it was run: as §5
# Spleen = assay: Biodistribution in CD1 mouse spleen at 200 to 300 kBq, iv measured at 60 mins by gamma counting analysis in presence of NS6740; assay type: ADME, organism-based; settings: in vivo, 1 h; how it was run: as §5
# Zone of skin = assay: Biodistribution in CD1 mouse skin at 200 to 300 kBq, iv measured at 60 mins by gamma counting analysis in presence of NS6740; assay type: ADME, organism-based; settings: in vivo, 1 h; how it was run: as §5
# Brain [15] = assay: Biodistribution in CD1 mouse brain at 200 to 300 kBq, iv measured at 60 mins by gamma counting analysis in presence of NS6740; assay type: ADME, organism-based; settings: in vivo, 1 h; how it was run: as §3
# Mus musculus [16] = assay: Biodistribution in CD1 mouse large intestine at 200 to 300 kBq, iv measured at 60 mins by gamma counting analysis in presence of NS6740; assay type: ADME, organism-based; settings: in vivo, 1 h; how it was run: as §3
# Kidney = assay: Biodistribution in CD1 mouse kidney at 200 to 300 kBq, iv measured at 60 mins by gamma counting analysis in presence of NS6740; assay type: ADME, organism-based; settings: in vivo, 1 h; how it was run: as §3
# Muscle tissue = assay: Biodistribution in CD1 mouse muscle at 200 to 300 kBq, iv measured at 60 mins by gamma counting analysis in presence of NS6740; assay type: ADME, organism-based; settings: in vivo, 1 h; how it was run: as §5
# [17] = target: Neuronal acetylcholine receptor subunit alpha-7 (Rattus norvegicus, UniProt Q05941); assay: Displacement of [3H]A-585539 from rat brain alpha7 nAChR by scintillation counting analysis
# Mus musculus [18] = assay: Biodistribution in CD1 mouse thymus at 200 to 300 kBq, iv measured at 60 mins by gamma counting analysis in presence of NS6740; assay type: ADME, organism-based; settings: in vivo, 1 h; how it was run: as §4
# [19] = target: Neuronal acetylcholine receptor; alpha3/beta4 (Homo sapiens, UniProt P30926+P32297); assay: Displacement of (+/-)[3H]-epibatidine from human alpha3beta4 nAChR transfected in HEK293 cells after 90 mins by liquid scintillation counting analysis; assay type: cell-based
# How it was run: (§6)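 Homogenates of HEK293 cells transfected with human α4β2 or α3β4 nAChR, with about 0.5 nM (±)-[3H]epibatidine and compound 10 pM–10 µM. Buffer: 50 mM Tris–HCl pH 7.4 with NaCl, KCl, MgCl2 and CaCl2. Incubated 90 min at room temperature; nonspecific binding defined with 300 µM (−)-nicotine tartrate. Filtered onto PEI-soaked GF/B, scintillation counted, triplicates; IC50 by nonlinear regression, Ki by Cheng–Prusoff.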
# Homo sapiens [20] = species on record: Homo sapiens; assay: Selectivity ratio of Ki for human alpha3beta4 nAChR to Ki for human alpha7 nAChR
# [21] = target: Neuronal acetylcholine receptor; alpha4/beta2 (Homo sapiens, UniProt P17787+P43681); assay: Displacement of (+/-)[3H]-epibatidine from human alpha4beta2 nAChR transfected in HEK293 cells after 90 mins by liquid scintillation counting analysis; assay type: cell-based; how it was run: as §6
# Homo sapiens [22] = species on record: Homo sapiens; assay: Selectivity ratio of Ki for human alpha4beta2 nAChR to Ki for human alpha7 nAChR
# [23] = target: T1, Neuronal acetylcholine receptor subunit alpha-7 (Homo sapiens, UniProt P36544); assay: Displacement of [3H]-methyllycaconitine from human alpha7 nAChR transfected in human SH-SY5Y cells after 240 mins by liquid scintillation counting analysis; assay type: cell-based
# How it was run: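 Homogenates of SH-SY5Y cells transfected with human α7 nAChR, with about 0.3 nM [3H]methyllycaconitine and compound 10 pM–10 µM in Tris–HCl pH 7.4 saline buffer. Incubated 240 min at room temperature; nonspecific binding defined with 300 µM (−)-nicotine tartrate. Filtered onto PEI-soaked GF/B, washed with ice-cold Tris, scintillation counted, triplicates; Ki via Cheng–Prusoff.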
# [24] = target: T1, Neuronal acetylcholine receptor subunit alpha-7; assay: Binding affinity to alpha7 nAChR (unknown origin)
# How it was run: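 Radioligand competition on homogenates of SH-SY5Y cells transfected with human α7 nAChR. [³H]methyllycaconitine at about 0.3 nM working concentration, test ligand in serial dilution 10 pM–10 µM. Buffer 50 mM Tris–HCl pH 7.4 with 120 mM NaCl, 5 mM KCl, 2.5 mM MgCl₂, 1 mM CaCl₂. Nonspecific binding defined with 300 µM (−)-nicotine tartrate. Incubated 240 min at room temperature, then filtered on PEI-soaked GF/B and counted by scintillation. Run in triplicate; IC50 by non-linear regression, Ki by Cheng–Prusoff.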
# T1 sequence (P36544 whole entry): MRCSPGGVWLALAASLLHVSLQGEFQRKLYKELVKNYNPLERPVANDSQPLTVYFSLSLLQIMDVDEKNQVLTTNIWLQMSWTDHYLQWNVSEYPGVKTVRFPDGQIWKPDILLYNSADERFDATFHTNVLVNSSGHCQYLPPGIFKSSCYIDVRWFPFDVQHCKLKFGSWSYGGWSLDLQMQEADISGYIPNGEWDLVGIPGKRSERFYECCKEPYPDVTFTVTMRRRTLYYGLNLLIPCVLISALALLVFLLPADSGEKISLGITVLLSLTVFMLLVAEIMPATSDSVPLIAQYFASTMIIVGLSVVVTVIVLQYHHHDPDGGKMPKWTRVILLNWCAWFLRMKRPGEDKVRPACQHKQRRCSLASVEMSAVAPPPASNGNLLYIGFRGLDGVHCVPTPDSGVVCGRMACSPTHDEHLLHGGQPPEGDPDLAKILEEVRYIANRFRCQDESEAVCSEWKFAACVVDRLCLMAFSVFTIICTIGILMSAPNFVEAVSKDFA
# Sequence of Neuronal acetylcholine receptor subunit alpha-7 (Rattus norvegicus, UniProt Q05941) (Q05941 whole entry): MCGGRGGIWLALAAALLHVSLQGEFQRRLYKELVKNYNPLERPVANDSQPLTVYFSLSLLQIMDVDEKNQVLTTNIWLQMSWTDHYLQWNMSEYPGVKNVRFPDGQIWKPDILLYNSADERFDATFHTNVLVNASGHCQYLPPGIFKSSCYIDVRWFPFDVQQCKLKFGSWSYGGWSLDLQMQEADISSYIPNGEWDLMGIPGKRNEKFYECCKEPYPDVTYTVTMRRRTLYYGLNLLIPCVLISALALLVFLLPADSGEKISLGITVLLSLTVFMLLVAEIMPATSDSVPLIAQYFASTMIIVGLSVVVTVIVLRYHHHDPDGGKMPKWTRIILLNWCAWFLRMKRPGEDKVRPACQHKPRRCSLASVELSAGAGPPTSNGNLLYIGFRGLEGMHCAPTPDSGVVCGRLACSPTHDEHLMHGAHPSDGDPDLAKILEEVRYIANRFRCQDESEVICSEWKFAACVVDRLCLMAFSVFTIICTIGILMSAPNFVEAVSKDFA
# Sequence of Neuronal acetylcholine receptor; alpha4/beta2 (P17787 whole entry): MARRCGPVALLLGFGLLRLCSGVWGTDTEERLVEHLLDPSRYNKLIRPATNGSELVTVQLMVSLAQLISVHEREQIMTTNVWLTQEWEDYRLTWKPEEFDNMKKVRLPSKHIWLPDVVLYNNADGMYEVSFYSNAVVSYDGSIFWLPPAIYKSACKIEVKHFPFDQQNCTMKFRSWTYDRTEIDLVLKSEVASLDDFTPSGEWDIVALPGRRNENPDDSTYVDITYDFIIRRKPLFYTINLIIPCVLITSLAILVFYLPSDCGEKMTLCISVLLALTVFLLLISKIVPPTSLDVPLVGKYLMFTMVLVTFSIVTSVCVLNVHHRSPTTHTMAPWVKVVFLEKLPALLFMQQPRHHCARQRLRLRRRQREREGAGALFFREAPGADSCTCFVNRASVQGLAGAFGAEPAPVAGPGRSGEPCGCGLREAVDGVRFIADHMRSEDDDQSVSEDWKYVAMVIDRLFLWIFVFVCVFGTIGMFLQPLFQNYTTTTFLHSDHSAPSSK
# Sequence of Neuronal acetylcholine receptor; alpha4/beta2 (P43681 whole entry): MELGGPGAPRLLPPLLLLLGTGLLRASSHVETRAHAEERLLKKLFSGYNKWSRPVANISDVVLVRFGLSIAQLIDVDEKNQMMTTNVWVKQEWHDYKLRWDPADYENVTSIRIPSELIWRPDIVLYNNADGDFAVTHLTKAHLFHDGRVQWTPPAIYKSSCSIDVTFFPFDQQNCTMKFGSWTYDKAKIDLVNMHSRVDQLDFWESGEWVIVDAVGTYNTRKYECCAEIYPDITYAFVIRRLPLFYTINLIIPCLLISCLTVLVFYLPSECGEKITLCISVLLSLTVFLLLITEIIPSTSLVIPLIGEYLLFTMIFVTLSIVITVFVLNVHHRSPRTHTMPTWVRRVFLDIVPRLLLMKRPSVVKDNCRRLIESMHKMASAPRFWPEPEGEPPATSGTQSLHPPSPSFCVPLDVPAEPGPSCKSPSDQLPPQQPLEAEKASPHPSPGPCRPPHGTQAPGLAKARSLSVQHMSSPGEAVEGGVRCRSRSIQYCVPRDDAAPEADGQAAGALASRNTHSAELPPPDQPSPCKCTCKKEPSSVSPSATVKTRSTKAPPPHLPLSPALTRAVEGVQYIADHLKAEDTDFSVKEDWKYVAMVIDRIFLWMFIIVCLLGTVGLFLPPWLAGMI
# Sequence of Neuronal acetylcholine receptor; alpha3/beta4 (P30926 whole entry): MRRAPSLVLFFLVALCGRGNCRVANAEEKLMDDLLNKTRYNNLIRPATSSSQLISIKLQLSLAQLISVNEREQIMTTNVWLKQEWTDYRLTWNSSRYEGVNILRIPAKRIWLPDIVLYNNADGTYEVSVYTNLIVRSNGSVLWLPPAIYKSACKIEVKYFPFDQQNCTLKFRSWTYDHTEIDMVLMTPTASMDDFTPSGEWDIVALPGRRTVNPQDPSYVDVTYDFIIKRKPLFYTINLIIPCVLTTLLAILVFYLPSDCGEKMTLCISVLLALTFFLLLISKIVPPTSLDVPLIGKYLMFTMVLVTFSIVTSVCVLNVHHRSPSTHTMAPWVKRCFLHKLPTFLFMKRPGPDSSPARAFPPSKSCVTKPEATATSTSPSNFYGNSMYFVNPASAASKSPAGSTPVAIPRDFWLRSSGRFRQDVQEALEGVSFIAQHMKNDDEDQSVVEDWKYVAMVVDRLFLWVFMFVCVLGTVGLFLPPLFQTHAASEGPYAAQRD
# Sequence of Neuronal acetylcholine receptor; alpha3/beta4 (P32297 whole entry): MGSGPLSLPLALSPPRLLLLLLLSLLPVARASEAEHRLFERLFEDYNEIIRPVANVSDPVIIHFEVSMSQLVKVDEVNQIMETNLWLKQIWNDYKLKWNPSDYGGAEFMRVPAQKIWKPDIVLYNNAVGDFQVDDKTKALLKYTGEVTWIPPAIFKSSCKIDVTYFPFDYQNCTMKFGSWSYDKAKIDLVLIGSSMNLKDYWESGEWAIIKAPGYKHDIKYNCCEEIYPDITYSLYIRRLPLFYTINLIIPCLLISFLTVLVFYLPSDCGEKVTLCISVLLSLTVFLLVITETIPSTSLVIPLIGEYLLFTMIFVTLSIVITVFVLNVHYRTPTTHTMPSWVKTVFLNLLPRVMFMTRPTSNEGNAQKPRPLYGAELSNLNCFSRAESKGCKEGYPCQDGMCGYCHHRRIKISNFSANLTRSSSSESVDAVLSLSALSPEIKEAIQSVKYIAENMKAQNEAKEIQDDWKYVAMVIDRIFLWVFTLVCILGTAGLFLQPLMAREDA
smiles,measurement,setting,value
[18F]c1ccc(-c2nnc(N3CCN4CCC3CC4)o2)cc1,Drug uptake,Brain [1],1.73 % ID/g
[18F]CCn1ccc2ccc(-c3nnc(N4CCN5CCC4CC5)o3)cc21,logD,[2],-2.05
same,remaining at 2 h,[3],≥ 97%
same,remaining at 2 h,[4],≥ 97%
same,Kp at 1 h,[5],0.26
same,remaining at 5 min,[6],98%
same,Kp at 0.5 h,[7],0.19
same,Kp at 5 min,[8],0.11
same,logD at 0.5 h,[9],1.11
same,remaining at 5 min,[10],98%
same,Kp at 0.25 h,[11],0.18
O=C(c1ccc(-c2cccc(C(F)(F)F)c2)o1)N1CCN2CCC1CC2,Drug uptake,Urinary bladder,1.45 % ID/g
same,Drug uptake,[12],218 % ID/g
same,Drug uptake,Pancreas,3.04 % ID/g
same,Drug uptake,Blood,0.75 % ID/g
same,Drug uptake,Mus musculus [13],2.51 % ID/g
same,Drug uptake,Liver,6.67 % ID/g
same,Drug uptake,Stomach,9.71 % ID/g
same,Drug uptake,Femur,1.49 % ID/g
same,Drug uptake,Mus musculus [14],15.3 % ID/g
same,Drug uptake,Heart,1.77 % ID/g
same,Drug uptake,Lung,4.56 % ID/g
same,Drug uptake,Spleen,6.57 % ID/g
same,Drug uptake,Zone of skin,1.7 % ID/g
same,Drug uptake,Brain [15],0.14 % ID/g
same,Drug uptake,Mus musculus [16],5.11 % ID/g
same,Drug uptake,Kidney,11.7 % ID/g
same,Drug uptake,Muscle tissue,1.05 % ID/g
same,Ki,[17],1.1 nM
same,Drug uptake,Mus musculus [18],2.25 % ID/g
FCCn1ccc2ccc(-c3nnc(N4CCN5CCC4CC5)o3)cc21,Ki,[19],102 nM
same,Ratio Ki,Homo sapiens [20],40.8
same,Ki,[21],> 1000 nM
same,Ratio Ki,Homo sapiens [22],> 400
same,Ki,[23],2.5 nM
Fc1ccc(-c2nnc(N3CCN4CCC3CC4)o2)cc1,Ki,[24],11.6 nM

# Reference: ChEMBL document CHEMBL2380270, “Radiosynthesis and first evaluation in mice of [(18)F]NS14490 for molecular imaging of α7 nicotinic acetylcholine receptors” (Bioorg Med Chem, 2013)
